Laboratory results taken from ChEMBL document CHEMBL4043089, “Allosteric Targeting of the Fanconi Anemia Ubiquitin-Conjugating Enzyme Ube2T by Fragment Screening” (J Med Chem, 2017).
Where a chain is given by its changes, count along the chain named. pKd: −log10 of the molar value. Calls of active or inactive are those of the source. The calls are words filed in the database; no cut-off is given here.

Legend:
[1] = biological target: T1, Ubiquitin-conjugating enzyme E2 T (Homo sapiens) (UniProt Q9NPD8); assay: Binding affinity to [1H-15N]-labeled N-terminal 6xHis-Smt3 tagged human Ube2T (1 to 154 residues) expressed in Escherichia coli BL21(DE3) by chemical shift perturbation assay
T1 sequence (whole entry): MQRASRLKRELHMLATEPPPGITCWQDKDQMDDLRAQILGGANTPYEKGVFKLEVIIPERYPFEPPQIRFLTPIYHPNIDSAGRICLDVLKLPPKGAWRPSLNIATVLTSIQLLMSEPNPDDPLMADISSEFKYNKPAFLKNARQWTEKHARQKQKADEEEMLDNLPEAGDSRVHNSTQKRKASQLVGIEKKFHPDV

[2] = biological target: Ubiquitin-conjugating enzyme E2 D3 (Homo sapiens) (UniProt P61077); assay: Inhibition of UbcH5c (unknown origin) assessed as RNF4 ubiquitination at 2.5 mM after 15 mins in presence of fluorescently-labeled […] by fluorescence assay
Ubiquitin-conjugating enzyme E2 D3 (Homo sapiens), sequence (P61077 whole entry, looked up): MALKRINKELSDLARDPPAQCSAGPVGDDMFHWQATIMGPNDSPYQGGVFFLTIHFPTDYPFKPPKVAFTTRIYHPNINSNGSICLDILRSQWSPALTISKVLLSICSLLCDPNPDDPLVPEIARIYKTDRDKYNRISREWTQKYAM

[3] = test system: T2, Ubiquitin-conjugating enzyme E2 T (Homo sapiens), Q9NPD8 [P73K]; assay: Binding affinity to full length recombinant N-terminal 6xHis-Smt3 tagged human Ube2T P73K mutant expressed in Escherichia coli BL21(DE3) by ITC
T2 sequence (whole entry): T1 sequence (whole entry) with P73K

[4] = biological target: T1, Ubiquitin-conjugating enzyme E2 T (Homo sapiens); assay: Inhibition of full length N-terminal 6xHis-Smt3 tagged human Ube2T expressed in Escherichia coli BL21(DE3) assessed as FANCD2 ubiquitination after 15 mins in presence of fluorescently-labeled Ub/recombinant human E1/ATP by fluorescence assay
Procedure, shortened: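 Ube2T-driven FANCD2 monoubiquitination with E1, FANCL and fluorescently labelled ubiquitin, tested as a four-point titration. Gels were fluorescence-scanned, and the integrated intensity of the monoubiquitinated FANCD2 band was normalized to DMSO reactions. Three independent experiments, plotted as mean ± range.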

[5] = biological target: T1, Ubiquitin-conjugating enzyme E2 T (Homo sapiens); assay: Inhibition of full length N-terminal 6xHis-Smt3 tagged human Ube2T expressed in Escherichia coli BL21(DE3) assessed as FANCD2 ubiquitination at 2.5 mM after 15 mins in presence of fluorescently-labeled Ub/recombinant human E1/FANCL in 0.05% Tween20 containing buffer by fluorescence assay
[6] = biological target: T3, Ubiquitin-conjugating enzyme E2 T (Homo sapiens, UniProt Q9NPD8); assay: Binding affinity to full length N-terminal 6xHis-Smt3 tagged human Ube2T expressed in Escherichia coli BL21(DE3) by ITC
T3 sequence (Q9NPD8 whole entry): T1 sequence (whole entry)

SMILES	Activity [1]	inhibition [2]	Activity [3]	inhibition [4]	inhibition [5]	pKd [6]
N#Cc1cc(-c2ccccc2)oc1N	Dose-dependent effect					
Nc1nc(-c2ccccc2)cs1	Dose-dependent effect	inactive	Active	Dose-dependent effect	Active	
NCc1nc2ccccc2s1	Dose-dependent effect	inactive		Dose-dependent effect	Active	2.89
NC(=O)C1CCCc2c1[nH]c1ccc(Cl)cc21 (configuration not stated)	Dose-dependent effect	inactive	Active	Dose-dependent effect	Active	
NC(=O)c1ccc(-c2ccccn2)s1	Dose-dependent effect					
